# ChEMBL document CHEMBL4028907, “Semisynthesis and Biological Evaluation of Xanthone Amphiphilics as Selective, Highly Potent Antifungal Agents to Combat Fungal Resistance” (J Med Chem, 2017)
# Active and inactive are the calls of the source. No cut-off for these calls is given here.
# Key:
# Candida albicans [1] = experiment: Synergistic antifungal activity against drug resistant Candida albicans DF2672R after 24 hrs in presence of miconazole by checkerboard assay; assay type: functional
# How it was run: (§1)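 Checkerboard combination of each compound with a second antifungal, following a previously reported procedure. FIC = MIC of A in combination/MIC of A alone + MIC of B in combination/MIC of B alone.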
# Candida albicans [2] = experiment: Potency index, ratio of natamycin concentration to compound concentration for antifungal activity against drug resistant Candida albicans DF2672R infected C57BL6 mouse; assay type: functional
# Bacillus cereus = experiment: Antibacterial activity against Bacillus cereus ATCC11778 by two fold serial dilution method; assay type: functional
# How it was run: (§2)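 Broth microdilution (CLSI, minor modifications) in Sabouraud dextrose, Mueller−Hinton or RPMI 1640 broth; two-fold serial dilutions of compound from stock to final 100 to 0.78 μg/mL. MIC taken as lowest concentration giving no visible growth.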
# Candida albicans [3] = experiment: Fungicidal activity against drug resistant Candida albicans DF2672R at 1 time MIC after 24 hrs by time kill assay; assay type: functional
# How it was run: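 Cells at 10^5–10^6 CFU/mL exposed to 1×, 2×, 4× or 8× MIC at 35 °C. Samples taken at 0.5, 1, 2, 4, 8 and 24 h, serially diluted in PBS and plated on SDA. CFU counted after 24 h at 35 °C; biological replicates.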
# [4] = Selectivity index, ratio of IC50 for human corneal fibroblasts to MIC for drug resistant Candida albicans DF2672R
# Candida albicans [5] = experiment: Synergistic antifungal activity against drug resistant Candida albicans DF2672R after 24 hrs in presence of itraconazole by checkerboard assay; assay type: functional; how it was run: as §1
# Staphylococcus aureus [6] = experiment: Antibacterial activity against methicillin resistant Staphylococcus aureus DM21455 by two fold serial dilution method; assay type: functional
# How it was run: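 Broth microdilution per CLSI guidelines with minor modifications, run in Mueller−Hinton broth; MIC is the lowest concentration giving no visible growth.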
# [7] = Cytotoxicity against human corneal fibroblasts assessed as reduction in cell viability after 4 hrs by LDH assay; assay type: cell-based; conditions: Corneal fibroblast
# How it was run: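 LDH release assay on human corneal fibroblasts seeded at 10000 cells per well, exposed to a range of compound concentrations up to 100 μM. 1% Triton X-100 served as positive control and 0.5% DMSO as negative control; biological replicates.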
# Staphylococcus aureus [8] = experiment: Antibacterial activity against Staphylococcus aureus DM4001R by two fold serial dilution method; assay type: functional; how it was run: as §2
# Klebsiella pneumoniae = experiment: Antibacterial activity against Klebsiella pneumoniae DM4299 by two fold serial dilution method; assay type: functional; how it was run: as §2
# Candida albicans [9] = experiment: Antifungal activity against Candida albicans ATCC 10231 after 24 hrs by two fold serial dilution method; assay type: functional; conditions: ATCC 10231, 24 h
# How it was run: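 Candida grown on Sabouraud dextrose agar at 35 °C for 24 h, adjusted to ~5×10^3 CFU/mL. Two-fold dilutions from 100 to 0.78 μg/mL in Sabouraud dextrose broth, incubated at 35 °C for 24 h. MIC is the lowest concentration inhibiting growth by eye and by OD600. CLSI-based with minor modifications.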
# Aspergillus fumigatus = experiment: Antifungal activity against Aspergillus fumigatus TCC MYA3626 after 48 hrs by two fold serial dilution method; assay type: functional; conditions: TCC MYA3626, 48 h
# How it was run: (§3)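 Moulds grown on potato dextrose agar, 30 °C, 4 days; inoculum adjusted to about 5×10^3 CFU/mL. Two-fold serial dilutions in RPMI-1640 broth, 100 to 0.78 μg/mL final, mixed with equal volume of cell suspension; incubated 30 °C, 48 h. MIC = lowest concentration inhibiting growth, judged visually and by OD530.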
# Fusarium solani = experiment: Antifungal activity against Fusarium solani 46492 after 48 hrs by two fold serial dilution method; assay type: functional; conditions: Fusarium solani, 46492, 48 h; how it was run: as §3
# Candida albicans [10] = experiment: Induction of membrane permiablization in drug resistant Candida albicans DF2672R at 4 times MIC after 1 to 2 hrs by SYTOX green dye based spectrofluorometric assay; assay type: functional
# How it was run: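 Overnight cultures washed and resuspended in PBS at OD600 0.2, then loaded with 0.3 μM SYTOX Green in the dark. After the signal stabilised, compound in PBS/DMF was added (final DMF 0.5%; 0.5% DMF as control). Fluorescence (ex 504/em 523 nm) followed continuously for 1–2 h; biological replicates.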
structure (smiles),measurement,setting,value
COc1c(OCC(O)CNC(=N)N)cc2oc3cc(OCC(O)CNC(=N)N)c(CC=C(C)C)c(O)c3c(=O)c2c1CC=C(C)C (centres undefined),fractional inhibitory concentration index (FICI),Candida albicans [1],0.88
same,Ratio,Candida albicans [2],25
same,MIC,Bacillus cereus,1.56 to 3.13 µg/mL
same,Activity,Candida albicans [3],Active
same,Selectivity Index,[4],41 - 82
same,fractional inhibitory concentration index (FICI),Candida albicans [5],1.28
same,MIC,Staphylococcus aureus [6],1.56 to 3.13 µg/mL
same,IC50,[7],> 100 µM
same,MIC,Staphylococcus aureus [8],1.56 to 3.13 µg/mL
same,MIC,Klebsiella pneumoniae,25 to 50 µg/mL
same,MIC,Candida albicans [9],0.78 µg/mL
same,MIC,Aspergillus fumigatus,6.25 µg/mL
same,MIC,Fusarium solani,3.13 µg/mL
same,Activity,Candida albicans [10],Active
